# Measured values taken from ChEMBL document CHEMBL3351822, “Spongiapyridine and related spongians isolated from an Indonesian Spongia sp” (J Nat Prod, 2014).
# Calls of active or inactive are those of the source. The calls are words filed in the database; no cut-off is given here.
# Key:
# [1] = molecular target: Nuclear factor NF-kappa-B complex (Homo sapiens) (UniProt Q00653+P19838+Q04206); assay: Inhibition of TNF-alpha-induced NF-kappaB activity in HEK293 cells after 6 hrs by luciferase reporter gene assay; type: cell-based
# Nuclear factor NF-kappa-B complex (Homo sapiens), sequence (P19838 whole entry, looked up): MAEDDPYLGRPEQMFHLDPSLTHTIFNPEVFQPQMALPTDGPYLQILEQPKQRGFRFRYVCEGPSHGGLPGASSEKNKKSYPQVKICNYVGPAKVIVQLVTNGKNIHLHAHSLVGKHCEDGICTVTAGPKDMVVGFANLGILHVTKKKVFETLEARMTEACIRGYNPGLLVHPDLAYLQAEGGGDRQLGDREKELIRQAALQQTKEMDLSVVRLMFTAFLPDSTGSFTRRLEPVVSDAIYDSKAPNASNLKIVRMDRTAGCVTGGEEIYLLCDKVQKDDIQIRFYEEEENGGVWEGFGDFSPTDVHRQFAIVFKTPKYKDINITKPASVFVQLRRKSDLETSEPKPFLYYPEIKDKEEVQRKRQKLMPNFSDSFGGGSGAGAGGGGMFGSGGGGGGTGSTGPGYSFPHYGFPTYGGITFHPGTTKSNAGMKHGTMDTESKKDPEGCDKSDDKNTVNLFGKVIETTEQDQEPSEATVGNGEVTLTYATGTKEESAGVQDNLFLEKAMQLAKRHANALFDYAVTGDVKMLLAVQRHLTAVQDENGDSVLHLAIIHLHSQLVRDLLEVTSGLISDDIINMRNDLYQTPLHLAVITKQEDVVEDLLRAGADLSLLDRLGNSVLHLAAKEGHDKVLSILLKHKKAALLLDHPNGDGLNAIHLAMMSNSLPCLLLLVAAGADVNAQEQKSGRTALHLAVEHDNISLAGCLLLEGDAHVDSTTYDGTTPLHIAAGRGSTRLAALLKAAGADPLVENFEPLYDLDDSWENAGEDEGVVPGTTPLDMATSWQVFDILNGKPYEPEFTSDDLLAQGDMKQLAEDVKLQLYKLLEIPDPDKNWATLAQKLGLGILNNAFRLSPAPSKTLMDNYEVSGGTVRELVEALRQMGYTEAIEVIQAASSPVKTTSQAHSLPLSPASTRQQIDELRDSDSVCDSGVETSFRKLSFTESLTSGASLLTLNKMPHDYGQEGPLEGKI
# Nuclear factor NF-kappa-B complex (Homo sapiens), sequence (Q00653 whole entry, looked up): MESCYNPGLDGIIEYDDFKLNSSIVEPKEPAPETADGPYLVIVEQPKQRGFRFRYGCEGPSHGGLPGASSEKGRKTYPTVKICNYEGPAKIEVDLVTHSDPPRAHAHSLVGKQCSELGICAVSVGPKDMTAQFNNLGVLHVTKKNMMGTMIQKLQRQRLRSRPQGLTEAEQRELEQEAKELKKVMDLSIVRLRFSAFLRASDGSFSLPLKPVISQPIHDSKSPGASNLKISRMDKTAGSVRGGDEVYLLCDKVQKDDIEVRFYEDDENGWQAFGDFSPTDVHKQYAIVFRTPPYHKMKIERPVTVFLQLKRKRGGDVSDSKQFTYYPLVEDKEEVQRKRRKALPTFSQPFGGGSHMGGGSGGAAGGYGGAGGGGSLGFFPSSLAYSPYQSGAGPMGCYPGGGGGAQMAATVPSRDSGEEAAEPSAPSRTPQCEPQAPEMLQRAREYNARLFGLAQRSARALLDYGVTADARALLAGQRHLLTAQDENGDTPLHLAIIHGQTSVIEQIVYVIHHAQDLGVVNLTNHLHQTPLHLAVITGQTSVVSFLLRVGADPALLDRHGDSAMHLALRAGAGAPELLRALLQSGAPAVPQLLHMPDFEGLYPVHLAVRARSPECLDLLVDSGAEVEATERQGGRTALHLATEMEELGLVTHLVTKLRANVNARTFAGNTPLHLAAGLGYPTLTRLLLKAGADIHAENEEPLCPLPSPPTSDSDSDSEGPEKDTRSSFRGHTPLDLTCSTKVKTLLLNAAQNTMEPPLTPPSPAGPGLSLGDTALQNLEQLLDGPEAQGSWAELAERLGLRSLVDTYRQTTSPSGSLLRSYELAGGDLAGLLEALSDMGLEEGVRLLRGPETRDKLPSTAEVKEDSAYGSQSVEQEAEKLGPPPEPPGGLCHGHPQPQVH
# Nuclear factor NF-kappa-B complex (Homo sapiens), sequence (Q04206 whole entry, looked up): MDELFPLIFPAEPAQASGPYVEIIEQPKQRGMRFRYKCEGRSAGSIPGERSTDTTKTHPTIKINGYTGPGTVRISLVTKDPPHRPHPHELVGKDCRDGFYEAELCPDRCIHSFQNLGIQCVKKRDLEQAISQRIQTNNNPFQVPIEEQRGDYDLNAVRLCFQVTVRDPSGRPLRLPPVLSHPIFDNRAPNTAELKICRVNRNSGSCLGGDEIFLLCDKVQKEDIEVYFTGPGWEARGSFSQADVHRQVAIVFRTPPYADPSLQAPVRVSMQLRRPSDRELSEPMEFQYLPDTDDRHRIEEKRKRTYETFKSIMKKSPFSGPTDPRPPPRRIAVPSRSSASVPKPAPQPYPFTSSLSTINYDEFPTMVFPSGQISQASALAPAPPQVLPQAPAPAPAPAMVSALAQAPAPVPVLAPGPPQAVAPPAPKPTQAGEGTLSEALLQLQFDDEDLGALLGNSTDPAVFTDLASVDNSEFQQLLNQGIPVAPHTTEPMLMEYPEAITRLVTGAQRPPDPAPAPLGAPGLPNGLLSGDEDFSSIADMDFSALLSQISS
# [2] = molecular target: T1, Nitric oxide synthase, inducible (Mus musculus) (UniProt P29477); assay: Inhibition of LPS-induced iNOS activity in mouse RAW264.7 cells after 24 hrs; type: cell-based
# T1 sequence (whole entry): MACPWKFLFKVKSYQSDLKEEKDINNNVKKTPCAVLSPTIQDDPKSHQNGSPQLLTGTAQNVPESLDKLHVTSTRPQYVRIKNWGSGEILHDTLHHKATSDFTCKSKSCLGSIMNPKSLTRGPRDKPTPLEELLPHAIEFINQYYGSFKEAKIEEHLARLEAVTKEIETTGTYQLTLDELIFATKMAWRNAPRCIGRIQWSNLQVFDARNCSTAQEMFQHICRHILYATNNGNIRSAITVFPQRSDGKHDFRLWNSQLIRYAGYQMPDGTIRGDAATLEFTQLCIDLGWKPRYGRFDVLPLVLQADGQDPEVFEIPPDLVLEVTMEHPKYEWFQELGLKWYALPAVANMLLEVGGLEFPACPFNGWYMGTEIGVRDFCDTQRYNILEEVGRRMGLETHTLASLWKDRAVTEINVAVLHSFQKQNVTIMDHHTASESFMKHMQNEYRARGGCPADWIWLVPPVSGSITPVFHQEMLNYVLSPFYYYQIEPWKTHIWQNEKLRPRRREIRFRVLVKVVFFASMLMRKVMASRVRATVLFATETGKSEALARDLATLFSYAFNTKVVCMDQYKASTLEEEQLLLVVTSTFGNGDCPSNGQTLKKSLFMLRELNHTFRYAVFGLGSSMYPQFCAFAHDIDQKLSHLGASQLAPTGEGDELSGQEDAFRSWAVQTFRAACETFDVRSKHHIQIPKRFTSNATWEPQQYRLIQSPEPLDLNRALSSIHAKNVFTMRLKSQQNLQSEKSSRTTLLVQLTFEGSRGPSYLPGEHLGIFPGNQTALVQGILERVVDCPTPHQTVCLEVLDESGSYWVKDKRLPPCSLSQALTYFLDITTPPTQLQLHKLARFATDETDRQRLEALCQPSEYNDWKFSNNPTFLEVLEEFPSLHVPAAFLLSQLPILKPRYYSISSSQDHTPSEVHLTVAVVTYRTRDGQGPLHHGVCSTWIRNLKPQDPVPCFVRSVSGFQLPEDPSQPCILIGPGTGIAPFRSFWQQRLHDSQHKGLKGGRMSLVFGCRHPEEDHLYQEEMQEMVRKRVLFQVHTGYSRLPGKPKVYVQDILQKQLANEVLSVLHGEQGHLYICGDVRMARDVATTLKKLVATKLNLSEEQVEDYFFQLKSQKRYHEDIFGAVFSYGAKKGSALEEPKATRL
# Aromatase [3] = molecular target: T2, Aromatase (Homo sapiens, UniProt P11511); assay: Inhibition of aromatase (unknown origin) using dibenzylfluorescein substrate at 50 uM after 24 hrs by fluorescence assay
# T2 sequence (P11511 whole entry): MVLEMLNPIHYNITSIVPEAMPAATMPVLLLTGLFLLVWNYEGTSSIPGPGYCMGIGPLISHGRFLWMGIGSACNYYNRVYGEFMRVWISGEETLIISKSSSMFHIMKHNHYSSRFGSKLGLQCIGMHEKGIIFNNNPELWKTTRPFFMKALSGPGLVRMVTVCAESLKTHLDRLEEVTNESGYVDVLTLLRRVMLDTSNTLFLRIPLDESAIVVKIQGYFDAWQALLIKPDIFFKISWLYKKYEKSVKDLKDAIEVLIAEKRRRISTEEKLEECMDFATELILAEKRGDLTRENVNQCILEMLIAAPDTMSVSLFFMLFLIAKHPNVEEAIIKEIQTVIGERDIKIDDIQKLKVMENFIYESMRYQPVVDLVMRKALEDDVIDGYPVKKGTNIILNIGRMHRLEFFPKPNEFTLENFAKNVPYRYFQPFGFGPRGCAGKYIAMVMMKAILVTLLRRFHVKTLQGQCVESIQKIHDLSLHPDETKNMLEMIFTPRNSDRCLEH
# [4] = molecular target: Beta-secretase 1 (Homo sapiens) (UniProt P56817); assay: Inhibition of BACE1 (unknown origin) assessed as proteolytic cleavage of amyloid precursor protein after 16 hrs at < 100 uM by chemiluminescence assay
# Beta-secretase 1 (Homo sapiens), sequence (P56817 whole entry): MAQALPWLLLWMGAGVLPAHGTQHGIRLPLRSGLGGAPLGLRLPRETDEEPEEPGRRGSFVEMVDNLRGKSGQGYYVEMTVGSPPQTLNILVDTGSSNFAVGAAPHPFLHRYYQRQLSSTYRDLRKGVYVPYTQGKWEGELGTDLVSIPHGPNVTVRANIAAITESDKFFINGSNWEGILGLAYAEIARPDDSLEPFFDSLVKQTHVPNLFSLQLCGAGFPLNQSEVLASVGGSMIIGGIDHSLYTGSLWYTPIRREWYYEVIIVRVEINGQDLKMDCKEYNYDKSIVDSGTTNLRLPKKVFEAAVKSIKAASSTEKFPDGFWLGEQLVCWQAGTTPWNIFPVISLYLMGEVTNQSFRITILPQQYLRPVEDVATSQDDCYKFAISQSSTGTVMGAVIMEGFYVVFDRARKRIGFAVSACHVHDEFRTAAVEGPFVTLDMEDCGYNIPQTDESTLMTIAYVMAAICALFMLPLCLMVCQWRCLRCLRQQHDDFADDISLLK
# Aromatase [5] = molecular target: T2, Aromatase; assay: Inhibition of aromatase (unknown origin) using dibenzylfluorescein substrate after 24 hrs by fluorescence assay
# [6] = molecular target: NAD(P)H dehydrogenase [quinone] 1 (Mus musculus) (UniProt Q64669); assay: Induction of quinone reductase 1 in mouse Hepa-1c1c7 cells after 48 hrs by MTT assay; type: cell-based
# NAD(P)H dehydrogenase [quinone] 1 (Mus musculus), sequence (Q64669 whole entry): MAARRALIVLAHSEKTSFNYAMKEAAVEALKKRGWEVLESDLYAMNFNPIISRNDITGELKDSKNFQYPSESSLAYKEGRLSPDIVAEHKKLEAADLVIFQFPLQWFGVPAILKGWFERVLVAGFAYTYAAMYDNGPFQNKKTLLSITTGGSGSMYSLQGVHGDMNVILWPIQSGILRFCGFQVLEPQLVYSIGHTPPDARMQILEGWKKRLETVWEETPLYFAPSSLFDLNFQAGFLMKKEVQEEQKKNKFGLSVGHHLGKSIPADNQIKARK
# How it was run: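 QR1 induction measured in cultured murine Hepa 1c1c7 hepatoma cells. Potency is expressed as the CD value, the test-compound concentration needed to double QR1 enzymatic activity.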
structure (smiles),measurement,setting,value
CC1=C(O)C(=O)C[C@@]2(C)[C@H]1CC[C@@]1(CO)c3cocc3CC[C@@H]12,ED50,[1],> 50 µM
same,inhibition,[2],inactive
same,inhibition at 50 µM,Aromatase [3],< 50%
same,inhibition,[4],inactive
CC1=C(O)C(=O)C[C@]2(C)[C@H]3CCc4cocc4[C@]3(CO)CCC12O (some centres not stated),ED50,[1],> 50 µM
same,inhibition,[2],inactive
same,IC50,Aromatase [5],34.4 µM
same,CD,[6],11.2 µM
same,inhibition,[4],inactive
CC1=C(O)C(=O)C[C@@]2(C)[C@H]1CC[C@@]1(CO)c3cnccc3C(=O)C[C@@H]12,ED50,[1],> 50 µM
same,inhibition,[2],inactive
same,inhibition at 50 µM,Aromatase [3],< 50%
same,inhibition,[4],inactive
C[C@]12CC(=O)OC[C@@](C)(C(=O)O)[C@@H]1CC[C@@]1(CO)c3cocc3CC[C@@H]12,ED50,[1],> 50 µM
same,inhibition,[2],inactive
same,inhibition at 50 µM,Aromatase [3],< 50%
same,inhibition,[4],inactive
